Assay [1] can be described thus: Inhibition of porcine CEase using para-nitrophenyl butyrate as substrate preincubated with substrate for 5 mins followed by enzyme addition by spectrophotometric method. Also on record: species or system Sus scrofa. The procedure, abridged:
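Porcine cholesterol esterase (10 ng mL–1 final) was assayed in pH 7.0 phosphate/NaCl buffer with 6 mM taurocholate, 3% acetonitrile, and 20 μM p-nitrophenyl butyrate at 25 °C. Test compounds in DMSO were preincubated 5 min, then the enzyme was added and A405 was monitored. IC50 came from four concentrations (1, 5, 10, 25 nM), with means of triplicates.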

The species entered for assay [2] is Sus scrofa. The experiment in a line: Inhibition of porcine CEase at 50 nM using para-nitrophenyl butyrate as substrate preincubated with substrate for 5 mins followed by enzyme addition by spectrophotometric method relative to control.
For assay [3], the species on record is Sus scrofa. The experiment in a line: Mixed-type inhibition of porcine CEase at 1 to 50 nM using para-nitrophenyl butyrate as substrate preincubated with substrate for 5 mins followed by enzyme addition by Lineweaver-Burk plot analysis.

Active and inactive are the calls of the source. The calls are words filed in the database; no cut-off is given here.

Broadly, the IC50 is the concentration that inhibits the measured activity by half. The low end stands for higher potency, the high end for lower potency. In general, inhibition refers to how much of the control response was suppressed. The compound `O=c1cc(-c2cc(F)cc(C(F)(F)F)c2)oc2ccc3ccccc3c12` returned a 50% inhibitory concentration (IC50) in assay [1] of 29.1 nM. This compound also came in with an inhibition in the assay listed under Sus scrofa [2] greater than 60%.

In assay [1], `O=c1cc(-c2cccc(F)c2)oc2ccc3ccccc3c12` showed an IC50 of 3.9 nM. The inhibition in the assay listed under Sus scrofa [2] was greater than 60%. Turning to `CCOP(=O)(OCC)Oc1cc(O)c2c(=O)cc(-c3ccccc3)oc2c1`, the 50% inhibitory concentration (IC50) in assay [1] was 0.72 nM. Take `O=c1cc(-c2cccc(Cl)c2)oc2ccc3ccccc3c12`: in assay [1], it took 0.83 nM to reach half-maximal inhibition (IC50). This compound showed an inhibition in the assay listed under Sus scrofa [2] greater than 60%. On the same counts, the results for `O=c1cc(-c2cc([N+](=O)[O-])cc([N+](=O)[O-])c2)oc2ccc3ccccc3c12` are 9.8 nM and greater than 60%. With `O=c1cc(-c2ccc(C(F)(F)F)cc2F)oc2ccc3ccccc3c12`, 23.1 nM corresponded to half-maximal inhibition in assay [1] (IC50). The inhibition in the assay filed under Sus scrofa [2] was greater than 60%.

For `O=c1cc(-c2ccc([N+](=O)[O-])cc2)oc2ccc3ccccc3c12`, the IC50 in assay [1] turned out to be 18 nM. The same compound had an inhibition in the assay listed under Sus scrofa [2] greater than 60%. In the case of `O=c1cc(-c2cc(F)ccc2C(F)(F)F)oc2ccc3ccccc3c12`, the IC50 in assay [1] was found to be 27.8 nM. The compound further registered an inhibition in the assay listed under Sus scrofa [2] greater than 60%. For `O=c1cc(-c2ccc(F)c(F)c2)oc2ccc3ccccc3c12` the same measures were 1.15 nM and greater than 60%.

Regarding `O=c1cc(-c2ccc(Br)cc2)oc2ccc3ccccc3c12`, in assay [1], the IC50 was determined as 8.15 nM. This compound also returned an inhibition in the assay listed under Sus scrofa [2] greater than 60%. For `O=c1cc(-c2ccc(CCl)cc2)oc2ccc3ccccc3c12` the same measures were 22.2 nM and greater than 60%. In turn, `O=c1cc(-c2ccccc2)oc2ccc3ccccc3c12` [BETA-NAPHTHOFLAVONE] yielded a concentration for half-maximal inhibition (IC50) in assay [1] of 51.1 nM. For the compound `O=c1cc(-c2cc(F)cc(F)c2)oc2ccc3ccccc3c12`, the half-maximal inhibitory concentration (IC50) in assay [1] was 0.99 nM. In addition, the inhibition in the assay filed under Sus scrofa [2] is greater than 60%. For `O=c1cc(-c2ccccc2Br)oc2ccc3ccccc3c12` the same measures were 4.69 nM and greater than 60%.

`O=c1cc(-c2cccc(Cl)c2Cl)oc2ccc3ccccc3c12` registered a 50% inhibitory concentration (IC50) in assay [1] of 0.73 nM. Further, in the assay listed under Sus scrofa [3], the inhibition entry was “Active”. Besides, the inhibition in the assay listed under Sus scrofa [2] is greater than 60%. On to `O=c1cc(-c2c(F)cccc2F)oc2ccc3ccccc3c12`, for which 1.19 nM corresponded to half-maximal inhibition in assay [1] (IC50). This compound also came in with an inhibition in the assay listed under Sus scrofa [2] greater than 60%. On the same counts, the results for `O=c1cc(-c2cc(F)ccc2F)oc2ccc3ccccc3c12` are 1.08 nM and greater than 60%. With `O=c1cc(-c2c(F)cccc2C(F)(F)F)oc2ccc3ccccc3c12`, in assay [1], the midpoint of inhibition, the IC50, lay at 29.2 nM. The compound also returned an inhibition in the assay filed under Sus scrofa [2] greater than 60%. For `O=c1cc(-c2ccc(F)cc2)oc2ccc3ccccc3c12` the same measures were 4.5 nM and greater than 60%.

Take `O=c1cc(-c2ccccc2F)oc2ccc3ccccc3c12`: it took 2.59 nM to reach half-maximal inhibition in assay [1] (IC50). The inhibition in the assay filed under Sus scrofa [2] is greater than 60%. For `O=c1cc(-c2cccc([N+](=O)[O-])c2)oc2ccc3ccccc3c12` the same measures were 16.4 nM and greater than 60%. On the same counts, the results for `O=c1cc(-c2cccc(CCl)c2)oc2ccc3ccccc3c12` are 20.1 nM and greater than 60%. For `O=c1cc(-c2ccc(F)cc2F)oc2ccc3ccccc3c12` the same measures were 1.46 nM and greater than 60%. As to `O=c1cc(-c2cccc(Br)c2)oc2ccc3ccccc3c12`, it took 6.01 nM to reach half-maximal inhibition in assay [1] (IC50). The inhibition in the assay listed under Sus scrofa [2] is greater than 60%. On the same counts, the results for `O=c1cc(-c2ccccc2I)oc2ccc3ccccc3c12` are 9.55 nM and greater than 60%. For `O=c1cc(-c2ccc(I)cc2)oc2ccc3ccccc3c12` the same measures were 13.1 nM and greater than 60%. For `O=c1cc(-c2ccccc2C(F)(F)F)oc2ccc3ccccc3c12` the same measures were 31.4 nM and greater than 60%.
